Usually IC50 stands for the concentration that gives 50% inhibition. Read a low IC50 as greater potency. One may read the IC90 as the concentration needed for an effect of 90%. Higher therefore signals weaker potency. The term Ki denotes a measure of affinity in units of concentration, obtained from inhibition or displacement. A higher Ki goes with a looser hold on the target.

Experimental findings from ChEMBL document CHEMBL1126785, “Peptidomimetic HIV protease inhibitors: phosphate prodrugs with improved biological activities” (J Med Chem, 1993) are described below.

Experiment [1] concerns Human immunodeficiency virus 1. In words: (§1) Tested for the inhibition of p24 production in HIV-1 IIIB infected human peripheral blood mononuclear cells (PBMC). Format: functional, organism-based. In short, it runs like this: (§2)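 Human PBMC (5×10^4 cells) were infected with HIV-1 IIIB at MOI 0.003 for 90 min. They were then kept in triplicate wells with continuous compound present for 7 days; compounds came from 10 mM DMSO stocks. Supernatant p24 was measured by ELISA. IC50 and IC90 were taken from linear regression on the linear part of the dose-response curve.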

Experiment [2] concerns Human immunodeficiency virus 1. Described as §1. Format: functional. In short, it runs like this: as §2
Experiment [3] has as its target Human immunodeficiency virus type 1 protease (Human immunodeficiency virus 1, UniProt Q72874). In words: Tested for inhibitory activity against HIV-1 protease. In short, it runs like this:
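Recombinant HIV-1 protease hydrolysing 2.5 mM synthetic octapeptide substrate H-Val-Ser-Gln-Asn-Tyr-Pro-Ile-Val-OH, with or without inhibitor. Run at 30 °C in 100 mM sodium acetate pH 5.5 with 10% glycerol, 5% ethylene glycol and 0.1% Nonidet P-40. Stopped after 30 min with 1% trifluoroacetic acid; hydrolysis quantified by HPLC.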

On to `CC[C@H](C)[C@H](NC(=O)[C@H](C(C)C)[C@@H](O)[C@H](O)[C@H](CC1CCCCC1)NC(=O)[C@H](Cc1c[nH]cn1)NC(=O)COc1cccc2ccccc12)C(=O)NCc1ccccn1`, for which the IC50 in experiment [1] was 0.0502 µM. In addition, the IC90 in experiment [2] was 0.223 µM. In addition, the Ki in experiment [3] was under 0.001 µM.
